Compound activity from PubChem.
In the library only some 4% were active in any assay of this set; here they are far more common.
XBP1 UPR activ – activators of adaptive arm of unfolded protein response (XBP1); CHO-XBP1 luciferase reporter, IRE1-XBP1 UPR activation, luminescence; percent of tunicamycin response, DMSO as zero; activation, % at 20 µM; 0.33% of 330,000 active; AID 463104;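 active = versus positive control, 20 µM dose yields 30% or more activation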;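 also: 100% = tunicamycin at 10 µg/mL and 0% = DMSO only wells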
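Material: CHO-XBP1 cells stably carrying IRE1-XBP1-driven luciferase reporter / Amount: 1000 cells per well / Compound: 20 µM, 1% DMSO / Times: 6 h treatment, 37 °C / Detection: luciferase luminescence / Measure: % activation of reporter signal versus tunicamycin and DMSO controls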
Mdm2 MdmX PPI – human Mdm2/MdmX binding inhibition | O15151+Q00987 | SaOS-2 split-luciferase Mdm2/MdmX complementation, luminescence | inhibition, % at 8 µM | 3% of 330,000 active | AID 485346;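 active = inhibition of at least 50% at 8 µM in the primary screen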
Granule exo inh – blocks lytic granule exocytosis. 0.66% of 360,000 active. TALL-104 LAMP-1 surface exposure, flow cytometry; cells stimulated with thapsigargin and PMA. inhibition, % at 10 µM;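 active = inhibition above about 55%, limit read from the data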
ABHD5 PLIN5 PPI – blocks binding of human ABHD5 to perilipin-5 | 0.78% of 360,000 active | AID 602281 | inhibition, % at 4 µM | Split G. princeps luciferase complementation, luminescence, 4 h;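 active = inhibition above the mean inhibition across every tested compound plus 3 SD, cut at about 22% in these data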;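 also: 0% = DMSO only wells and the 100% control is not disclosed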
CHOP UPR activ – activators of apoptotic arm of unfolded protein response (CHOP) | CHO-CHOP luciferase reporter, UPR activation, luminescence; percent of tunicamycin response over DMSO baseline | activation, % at 10 µM | AID 449763 | 0.34% of 330,000 active;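 active = at 10 µM dose, activation of 40% or more, normalized to positive control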;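 also: 100% = tunicamycin at 10 µg/mL and 0% = DMSO alone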
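Material: CHO-CHOP cells, stable luciferase reporter of PERK-eIF2a-CHOP signalling; quantity: 500 reporter cells seeded per well; buffer or medium: F12 medium containing 10% fetal bovine serum; compound: one dose, 10 µM in 0.5% DMSO; incubation: 6 h compound treatment, 37 °C; measured by: Steady-Glo luciferase luminescence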
Mdm2-MdmX conf – confirmation of human Mdm2/MdmX interaction inhibitors; shares compounds with Mdm2 MdmX PPI; Mdm2-MdmX binding, luminescent assay; inhibition, % at 8 µM; 55% of 10,000 active; in the data active = inhibition above about 40%
Full FLuc ctr – counter-screen for Mdm2/MdmX inhibitors: full-length luciferase; shares compounds with Mdm2 MdmX PPI; SaOS-2 full-length luciferase counterscreen, luminescence; inhibition, % at 8 µM; 77% of 6,200 active;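 active = mean inhibition at 8 µM reaching about 37%, which flags the compound as non-specific, limit read from the data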;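 also: p53-null SaOS-2 cells with luciferase driven by a doxycycline-inducible promoter; compound on cells about two nights before reading with doxycycline added after day one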
* hit, by the source's call; . = not tested or not shown.

SMILES	XBP1 UPR activ	Mdm2 MdmX PPI	Granule exo inh	ABHD5 PLIN5 PPI	CHOP UPR activ	Mdm2-MdmX conf	others
O=C(Oc1cccc(OC(=O)c2ccco2)c1)c1ccco1	0	10	-3	-1	0	.
CCn1cnc2cc(NCc3ccc(OC)cc3)ccc21	4	-21	-2	-5	3	.
CCOc1ccc(C(=O)Nc2cccc(C(=O)O)c2)cc1Cl	-9	-86	0	-1	-7	.
CC(=O)c1cccc(Nc2c3c(nc4ccccc24)CCC3)c1	-1	55*	33	-1	1	70*	Full FLuc ctr=72*
CC(=O)c1ccc(N2CCN(S(=O)(=O)c3ccc4c(c3)NC(=O)CC(=O)N4)CC2)cc1	2	3	-1	-2	6	.
Cc1ccc(/C(N)=N/OC(=O)c2cccc(Cn3cc(C(F)(F)F)ccc3=O)c2)cc1	1	89*	-1	2	2	50*	Full FLuc ctr=76*
COc1ccc(NC(=O)c2cc(=O)c3ccccc3o2)cc1Cl	-2	52*	-21	0	-1	47*	Full FLuc ctr=95*
O=C1/C(=C/c2ccccc2)SC(=S)N1CC(=O)N1CCCCC1c1cccnc1 (stereo not given)	-2	85*	-2	9	0	32	Full FLuc ctr=21
CN1CCN(c2ccc(C(=O)c3cn(-c4ccc(F)c(Cl)c4)nn3)cc2)CC1	4	81*	18	5	5	42*	Full FLuc ctr=91*
O=C(COc1ccc(C(=O)c2ccccc2)cc1)NCc1ccc(F)cc1	1	63*	2	-5	-1	67*	Full FLuc ctr=76*
CC(C(=O)Nc1ccc(S(=O)(=O)N2CCCC2)cc1)N1CCc2ccccc2C1 (stereo not given)	-1	4	3	-1	0	.
C/C(=N\Nc1cc(C)nc(-c2ccccc2O)n1)c1ccccc1O	20	89*	11	-3	4	82*	Full FLuc ctr=41*
Cc1ccc2nc(-c3ccc(NC(=O)CN4C(=O)c5ccccc5C4=O)cc3)sc2c1	10	-219	-1	-3	3	.
Cc1c(CCC(=O)O)c(=O)oc2cc(O)ccc12	1	-4	4	1	3	.
CN1CCN(c2ccccc2NC(=S)NC(=O)c2cc3ccccc3o2)CC1	5	92*	6	15	27	18
CC1(C)C[C@H](O)[C@]2(CO)CC[C@]3(C)C(=CCC4[C@@]5(C)CC[C@H](O)C(C)(C)C5CC[C@]43C)[C@@H]2C1 (stereo not given in full)	16	45	5	-2	0	.
O=C(Nc1ccc(Cl)cc1)Nc1nnc(CSCc2ccccc2)s1	1	58*	1	14	1	23
COc1cccc(NC(=O)COC(=O)c2c3c(nc4ccccc24)CCC(C)C3)c1 (stereo not given)	7	79*	14	0	5	64*	Full FLuc ctr=64*
CCCC(=O)NC1CCCc2c1cnn2-c1ccc(C)c(C)c1 (stereo not given)	-1	5	4	2	3	.
NC(=O)CC(NC(=O)Cc1ccc(Cl)cc1)c1ccc(NCCCN2CCCC2=O)c([N+](=O)[O-])c1 (stereo not given)	0	18	-4	0	-1	.
N/C(Cc1ccc([N+](=O)[O-])cc1)=N\OC(=O)c1ccc(Br)cc1	-3	13	-1	3	1	.
COc1ccc(NC(=O)c2cnn(-c3ccccc3)c2C)c(OC)c1	2	-31	-3	6	2	.
CC(=O)N1CCC(=NNC(=O)c2cc3ccccc3cc2O)CC1	-4	62*	1	-11	1	51*	Full FLuc ctr=58*
CCCCCOc1ccc(Br)cc1/C(C)=N/NC1=NCCN1	16	86*	21	7	2	67*	Full FLuc ctr=63*
O=C(Nc1nc2ccccc2[nH]1)C1CC1	-1	32	0	-5	-1	.
CC(C)(C)c1cc(C(c2cccnc2)N2CCN(CCO)CC2)cc(C(C)(C)C)c1O (stereo not given)	-9	100*	45	21	-9	76*	Full FLuc ctr=58*
Cc1cc(C)cc(NC(=O)C(=O)NCCc2c[nH]c3ccccc23)c1	-1	9	0	7	2	.
CC(C)(C)[C@]1(O)CCN2C[C@H]3c4ccccc4CCc4cccc(c43)[C@@H]2C1	-8	66*	4	-2	1	36	Full FLuc ctr=84*
